Experimental data reported in ChEMBL document CHEMBL3102806, “1,2,4-Triazole/oxime hybrids as new strategy for nitric oxide donors: Synthesis, anti-inflammatory, ulceroginicity and antiproliferative activities” (Eur J Med Chem, 2014).

Key:
Format in all cases: functional
K562 = assay: Growth inhibition of human K562 cells after 48 hrs by sulforhodamine B assay; settings: K562, 48 h
Method in brief: (§1)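 NCI full ~60 cell line panel. Five 10-fold concentrations from 10^-4 to 10^-8 M, 48 h continuous exposure, SRB protein read-out. Time-zero, control and treated absorbances give percentage growth. GI50 is the concentration where [(Ti−Tz)/(C−Tz)]×100 = 50; TGI is where Ti = Tz; LC50 is where [(Ti−Tz)/Tz]×100 = −50.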

HL-60(TB) = assay: Growth inhibition of human HL-60(TB) cells after 48 hrs by sulforhodamine B assay; settings: HL-60, 48 h
Method in brief: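 NCI 60-cell panel protocol: cells exposed continuously for 48 h to five 10-fold dilutions from 10^-4 to 10^-8 M. Growth estimated by SRB protein staining with time-zero, untreated-control and treated absorbances. Percentage growth computed at each level, and GI50 taken as the concentration giving a 50% lower net protein increase than control cells.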

T47D = assay: Growth inhibition of human T47D cells after 48 hrs by sulforhodamine B assay
Method in brief: (§2)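 NCI 60-cell-line panel, five-dose run at 10-fold dilutions from 10^-4 to 10^-8 M, 48 h continuous exposure. Viability by SRB protein stain. Percent growth is taken from time-zero, untreated-control and treated absorbances. GI50 is the concentration giving a 50% lower net protein increase than in control cells. TGI is taken at Ti = Tz, LC50 at a 50% loss of initial protein.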

BT-549 = assay: Growth inhibition of human BT549 cells after 48 hrs by sulforhodamine B assay; settings: BT-549, 48 h; method in brief: as §1
MDA-MB-231 = assay: Growth inhibition of human MDA-MB-231 cells after 48 hrs by sulforhodamine B assay; settings: MDA-MB-231, 48 h
Method in brief: (§3)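 NCI 60-cell-line panel (nine tumour subpanels), five-dose format: 10-fold dilutions from 10^-4 to 10^-8 M, 48 h continuous exposure, SRB protein stain. Percent growth at each level is derived from time-zero, untreated control and treated absorbances. GI50 is the concentration where [(Ti−Tz)/(C−Tz)]×100 = 50. Values outside the tested range are reported as above or below the limit.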

[1] = Growth inhibition of human Hs 578T cells after 48 hrs by sulforhodamine B assay; method in brief: as §1
TK-10 = assay: Growth inhibition of human TK10 cells after 48 hrs by sulforhodamine B assay; settings: TK-10, 48 h; method in brief: as §2
[2] = Growth inhibition of human RXF393 cells after 48 hrs by sulforhodamine B assay; settings: RXF 393, 48 h; method in brief: as §3
SN12C = assay: Growth inhibition of human SN12C cells after 48 hrs by sulforhodamine B assay; method in brief: as §2
SK-OV-3 = assay: Growth inhibition of human SKOV3 cells after 48 hrs by sulforhodamine B assay; settings: SK-OV-3, 48 h; method in brief: as §2
[3] = Growth inhibition of human NCI-ADR-RES cells after 48 hrs by sulforhodamine B assay; method in brief: as §3
OVCAR-8 = assay: Growth inhibition of human OVCAR8 cells after 48 hrs by sulforhodamine B assay; settings: OVCAR-8, 48 h; method in brief: as §3
IGROV-1 = assay: Growth inhibition of human IGROV1 cells after 48 hrs by sulforhodamine B assay; settings: IGROV-1, 48 h; method in brief: as §1
[4] = Growth inhibition of human UACC257 cells after 48 hrs by sulforhodamine B assay; settings: UACC-257, 48 h; method in brief: as §2
SK-MEL-28 = assay: Growth inhibition of human SK-MEL-28 cells after 48 hrs by sulforhodamine B assay; settings: SK-MEL-28, 48 h; method in brief: as §2
M14 = assay: Growth inhibition of human M14 cells after 48 hrs by sulforhodamine B assay; settings: M14, 48 h; method in brief: as §3
Malme-3M = assay: Growth inhibition of human MALME-3M cells after 48 hrs by sulforhodamine B assay; method in brief: as §3
SNB-19 = assay: Growth inhibition of human SNB19 cells after 48 hrs by sulforhodamine B assay; settings: SNB-19, 48 h; method in brief: as §2
[5] = Growth inhibition of human SF539 cells after 48 hrs by sulforhodamine B assay; settings: SF-539, 48 h; method in brief: as §3
SW-620 = assay: Growth inhibition of human SW620 cells after 48 hrs by sulforhodamine B assay; settings: SW-620, 48 h; method in brief: as §2
HCT-15 = assay: Growth inhibition of human HCT15 cells after 48 hrs by sulforhodamine B assay; settings: HCT-15, 48 h; method in brief: as §1
[6] = Growth inhibition of human HCC2998 cells after 48 hrs by sulforhodamine B assay; settings: HCC 2998, 48 h; method in brief: as §1
COLO 205 = assay: Growth inhibition of human COLO205 cells after 48 hrs by sulforhodamine B assay; settings: COLO 205, 48 h; method in brief: as §1
NCI-H522 = assay: Growth inhibition of human NCI-H522 cells after 48 hrs by sulforhodamine B assay; settings: NCI-H522, 48 h; method in brief: as §3
NCI-H460 = assay: Growth inhibition of human NCI-H460 cells after 48 hrs by sulforhodamine B assay; settings: NCI-H460, 48 h; method in brief: as §3
HOP-62 = assay: Growth inhibition of human HOP62 cells after 48 hrs by sulforhodamine B assay; settings: HOP-62, 48 h; method in brief: as §1
[7] = read-out: LC50 (the source's name)

In the case of `COc1ccc(-c2nnc(SCC(=O)Nc3ccc(/C(C)=N/O)cc3)n2-c2ccccc2)cc1OC`, the GI50 (K562) is reported as > 100 µM, the TGI (K562) is reported as > 100 µM and the CC50 (K562; [7]) is reported as > 100 µM. The GI50 (HL-60(TB)) was > 100 µM, the TGI (HL-60(TB)) was > 100 µM and the CC50 (HL-60(TB); [7]) was > 100 µM. The GI50 (T47D) was 9.45 µM, the TGI (T47D) was > 100 µM and the CC50 (T47D; [7]) was > 100 µM. For the same molecule, the GI50 (BT-549) was 13.7 µM, the TGI (BT-549) was > 100 µM and the CC50 (BT-549; [7]) was > 100 µM. For the same molecule, the GI50 (MDA-MB-231) was 4.26 µM, the TGI (MDA-MB-231) was 23.8 µM and the CC50 (MDA-MB-231; [7]) was > 100 µM. For the same molecule, the GI50 [1] was 3.75 µM, the TGI [1] was > 100 µM and the CC50 [1, 7] was > 100 µM. For the same molecule, the GI50 (TK-10) was 11.3 µM, the TGI (TK-10) was 52.7 µM and the CC50 (TK-10; [7]) was > 100 µM. The GI50 [2] was 2.56 µM, the TGI [2] was 7.11 µM and the CC50 [2, 7] was > 100 µM. The GI50 (SN12C) was 26.2 µM, the TGI (SN12C) was > 100 µM and the CC50 (SN12C; [7]) was > 100 µM. The GI50 (SK-OV-3) was 2.73 µM, the TGI (SK-OV-3) was 13.7 µM and the CC50 (SK-OV-3; [7]) was > 100 µM. For the same molecule, the GI50 [3] was > 100 µM, the TGI [3] was > 100 µM and the CC50 [3, 7] was > 100 µM. The GI50 (OVCAR-8) was 7.36 µM, the TGI (OVCAR-8) was > 100 µM and the CC50 (OVCAR-8; [7]) was > 100 µM. The GI50 (IGROV-1) was 3.74 µM, the TGI (IGROV-1) was 29.4 µM and the CC50 (IGROV-1; [7]) was > 100 µM. For the same molecule, the GI50 [4] was > 100 µM, the TGI [4] was > 100 µM and the CC50 [4, 7] was > 100 µM. For the same molecule, the GI50 (SK-MEL-28) was > 100 µM, the TGI (SK-MEL-28) was > 100 µM and the CC50 (SK-MEL-28; [7]) was > 100 µM. For the same molecule, the GI50 (M14) was 97.4 µM, the TGI (M14) was > 100 µM and the CC50 (M14; [7]) was > 100 µM. For the same molecule, the GI50 (Malme-3M) was 17.2 µM, the TGI (Malme-3M) was > 100 µM and the CC50 (Malme-3M; [7]) was > 100 µM. The GI50 (SNB-19) was 6.43 µM, the TGI (SNB-19) was > 100 µM and the CC50 (SNB-19; [7]) was > 100 µM. For the same molecule, the GI50 [5] was 4.77 µM, the TGI [5] was 38.8 µM and the CC50 [5, 7] was > 100 µM. For the same molecule, the GI50 (SW-620) was > 100 µM, the TGI (SW-620) was > 100 µM and the CC50 (SW-620; [7]) was > 100 µM. The GI50 (HCT-15) was > 100 µM, the TGI (HCT-15) was > 100 µM and the CC50 (HCT-15; [7]) was > 100 µM. For the same molecule, the GI50 [6] was > 100 µM, the TGI [6] was > 100 µM and the CC50 [6, 7] was > 100 µM. For the same molecule, the GI50 (COLO 205) was > 100 µM, the TGI (COLO 205) was > 100 µM and the CC50 (COLO 205; [7]) was > 100 µM. The GI50 (NCI-H522) was 21.4 µM, the TGI (NCI-H522) was > 100 µM and the CC50 (NCI-H522; [7]) was > 100 µM. The GI50 (NCI-H460) was > 100 µM, the TGI (NCI-H460) was > 100 µM and the CC50 (NCI-H460; [7]) was > 100 µM. The GI50 (HOP-62) was 2.06 µM, the TGI (HOP-62) was 6.8 µM and the CC50 (HOP-62; [7]) was > 100 µM.
